Screens: PubChem BioAssay, several laboratories
Rows were chosen to be rich in hits. Some 1.3% of all compounds tested hit in one or more screens of this group.
Tn6 DDE FP – inhibitors of Tn6 peptide binding to human fibrin DD(E); AID 720509; 370,000 compounds, 0.21% hits; inhibition, % at 8.3 µM; P02675; Fibrin DD(E) TRITC-Tn6 fluorescence polarization displacement;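 active = inhibition above a per-campaign cutoff: mean of compounds within control limits plus 3 SD, cut at about 15% in these data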;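 also: 0% = median of all compound wells on the plate and 100% = blocking peptide control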
Target sequence (P02675 whole entry, looked up): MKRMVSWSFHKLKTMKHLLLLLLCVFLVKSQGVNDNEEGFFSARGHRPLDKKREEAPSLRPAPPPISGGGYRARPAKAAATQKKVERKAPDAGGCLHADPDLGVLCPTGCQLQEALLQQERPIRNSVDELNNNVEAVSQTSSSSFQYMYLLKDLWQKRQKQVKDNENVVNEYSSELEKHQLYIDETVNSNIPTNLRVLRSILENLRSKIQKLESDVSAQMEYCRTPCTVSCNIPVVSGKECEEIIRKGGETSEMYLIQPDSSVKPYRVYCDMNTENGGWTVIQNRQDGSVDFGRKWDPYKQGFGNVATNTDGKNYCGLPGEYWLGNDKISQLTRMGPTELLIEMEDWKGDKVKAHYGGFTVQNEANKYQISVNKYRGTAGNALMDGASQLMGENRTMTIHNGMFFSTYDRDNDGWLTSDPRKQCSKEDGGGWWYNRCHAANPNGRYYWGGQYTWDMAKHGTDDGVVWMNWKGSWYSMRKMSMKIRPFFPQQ
Tn7 DDE FP – disrupts Tn7 cyclic peptide binding to fibrin D-Dimer-E complex; inhibition, % at 8.3 µM; AID 720508; FP displacement of FITC-Tn7 peptide from fibrin DD(E); 0% = median of compound wells per plate; 370,000 compounds, 0.13% hits;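 active = inhibition above the mean of compounds falling within the control limits plus 3 SD of them, cut at about 14% in these data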;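 also: 0% = plate median of compound wells and 100% = 10 µM Aha-Tn7 peptide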
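Assay system: human fibrin DD(E). Input: DD(E) 2 µM final. Medium: Tris buffer with calcium and detergent, pH 7.8. Compound dosing: single point at 8.3 µM. Timing: 10 min plus 3 h, room temperature. Technique: fluorescence polarization of the labelled Tn7 tracer. Read-out: percent inhibition. Replicates: singlicate testing.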
CRFR2-BP ag – CRF-BP/CRF-R2 complex agonism; HEK293 CRF-R2/CRF-BP, calcium dye fluorescence (FLIPR); percent of saturating CRF peptide response; activation, % at 13.2 µM; 350,000 compounds, 0.46% hits;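 active = activation of at least 50%, plus an integration ratio under a set limit after plate pattern correction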;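 also: plate controls were neutral control wells without compound for no effect and CRF at EC100 for full effect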
CRFR2-BP antag – blocks CRF-induced signaling of the CRF-BP/CRF-R2 complex | HEK293 CRF-R2/CRF-BP, CRF-induced calcium fluorescence | inhibition, % at 11.8 µM | 350,000 compounds, 0.59% hits;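 active = inhibition of the ligand-induced calcium signal above about 50% at the single tested concentration, limit read from the data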
* hit, by the source's call.

COc1ccc(-c2cc3ccccc3[nH]2)cc1 was read as Tn6 DDE FP -3.3, Tn7 DDE FP -5.5, CRFR2-BP ag 0.1 and CRFR2-BP antag 59.7*.
`CCc1ccc(-c2cc(C)no2)cc1S(=O)(=O)Nc1ccc(Cl)cn1` gave Tn6 DDE FP -1.0, Tn7 DDE FP 2.8, CRFR2-BP ag 0.6 and CRFR2-BP antag 57.1*.
`COC(=O)[C@H](CC(C)C)N(Cc1cn(CC2CCCCC2)nn1)S(=O)(=O)c1ccc(F)cc1Br` gave Tn6 DDE FP -1.3 and Tn7 DDE FP 4.7.
For Cc1cc(C)cc(OCC(=O)OC/C(O)=C(\C#N)c2nc3ccccc3[nH]2)c1 the results were Tn6 DDE FP 0.5, Tn7 DDE FP -2.7, CRFR2-BP ag -1.1 and CRFR2-BP antag 7.2.
CCOc1ccc(Br)cc1C1=CC(=O)C[C@H](c2ccc(OC)cc2)C1 was read as Tn6 DDE FP -3.6, Tn7 DDE FP -0.1, CRFR2-BP ag 163.3* and CRFR2-BP antag -77.4.
`O=C(NCCc1ccccc1)OCc1cn(Cc2ccc(F)c(F)c2)nn1` gave Tn6 DDE FP -2.5 and Tn7 DDE FP -2.7.
Cc1ccccc1NS(=O)(=O)c1ccc(C)c(C(=O)N2CCOCC2)c1 was read as Tn6 DDE FP -2.9, Tn7 DDE FP -2.5, CRFR2-BP ag 1.2 and CRFR2-BP antag 53.7*.
For Cn1cccc1/C=C1\CC(C(C)(C)C)C/C(=C\c2cccn2C)C1=O (stereo not given) the results were Tn6 DDE FP 9.2, Tn7 DDE FP -1.8, CRFR2-BP ag 79.0* and CRFR2-BP antag -118.6.
Screening C/C=C/C=C/C(=O)OC(C)C(=O)Nc1cc([N+](=O)[O-])ccc1OC (stereo not given) returned Tn6 DDE FP -0.5, Tn7 DDE FP 1.2, CRFR2-BP ag 0.8 and CRFR2-BP antag 111.9*.
Cc1cc(C)c(C)c(S(=O)(=O)Nc2ccccc2C(=O)O)c1C was read as Tn6 DDE FP 6.6, Tn7 DDE FP 3.1, CRFR2-BP ag -0.4 and CRFR2-BP antag 85.3*.
O=C(CSc1nnc(C2COc3ccccc3O2)o1)NC1CCCCC1 (stereo not given) was read as Tn6 DDE FP -1.3, Tn7 DDE FP -4.2, CRFR2-BP ag -1.8 and CRFR2-BP antag 54.2*.
For Cc1ccc(CNC(=O)c2ccc(S(=O)(=O)N3CCCC3)cc2)cc1 the results were Tn6 DDE FP 9.2, Tn7 DDE FP -6.0, CRFR2-BP ag -0.2 and CRFR2-BP antag -18.4.
COc1ccc(C2CC(c3cccs3)=NN2C(=O)CCl)cc1OC (stereo not given) was read as Tn6 DDE FP -2.3, Tn7 DDE FP 9.2, CRFR2-BP ag 2.0 and CRFR2-BP antag -13.3.
Screening CC(C)c1nc(CNC(=O)c2cc(COc3c(F)cccc3F)on2)cs1 returned Tn6 DDE FP -3.6, Tn7 DDE FP 4.1, CRFR2-BP ag 0.9 and CRFR2-BP antag 2.7.
`C[C@H](O)[C@@H]1CN2CCc3c([nH]c4c(-c5ccc6c(c5)OCO6)cccc34)[C@@H]2C[C@@H]1N(C)C(=O)c1ccco1` gave Tn6 DDE FP -0.8 and Tn7 DDE FP -1.3.
Screening CC(C)(C)c1ccc(C(=O)NC(=S)NNC(=O)c2cccs2)cc1 returned Tn6 DDE FP -8.6, Tn7 DDE FP 1.5, CRFR2-BP ag 289.9* and CRFR2-BP antag -240.2.
For CS(=O)(=O)c1ccc2c(c1)sc1nc(=O)c(/C=C3/C=CC(=O)C(O)=C3)c(N)n12 the results were Tn6 DDE FP 4.8, Tn7 DDE FP -2.9, CRFR2-BP ag 28.3 and CRFR2-BP antag -29.4.
CO/N=C/C(C#N)c1ncc(C(F)(F)F)cc1Cl (stereo not given) was read as CRFR2-BP ag 49.2 and CRFR2-BP antag 76.8*.
Screening COc1ccc(NC(=O)c2cc3ccccc3cc2OC)cc1OC returned Tn6 DDE FP 9.5, Tn7 DDE FP 0.9, CRFR2-BP ag 0.6 and CRFR2-BP antag 0.2.
CCC(CC)C(=O)NCc1ccc2c(c1)cc(C)n2C was read as Tn6 DDE FP 14.9, Tn7 DDE FP 5.1, CRFR2-BP ag 2.3 and CRFR2-BP antag 8.2.
`COc1ccc(S(=O)(=O)N2CCN(C(=O)CCCN3C(=O)NC4(CCCC4)C3=O)CC2)cc1` gave Tn6 DDE FP -4.5, Tn7 DDE FP -5.1, CRFR2-BP ag -0.9 and CRFR2-BP antag 55.4*.
For O[C@H](COc1ccc(C(F)(F)F)cc1)CN1CCC(C(O)(c2ccccc2)c2ccccc2)CC1 the results were Tn6 DDE FP 3.9 and Tn7 DDE FP -4.5.
For CCNC(=O)O[C@@H]1C=C[C@@H](C#Cc2ccc(C(C)(C)C)cc2)O[C@@H]1COC(C)=O the results were Tn6 DDE FP -2.6 and Tn7 DDE FP -1.5.
For CCCC(=O)Nc1nnc(Sc2ccc(N(C)C)cc2)s1 the results were Tn6 DDE FP 1.1, Tn7 DDE FP 1.9, CRFR2-BP ag -1.3 and CRFR2-BP antag 69.0*.
Cc1c(C(=O)NCC2CCCO2)sc2nc(-c3ccc(F)cc3)cn12 (stereo not given) was read as Tn6 DDE FP -4.9, Tn7 DDE FP 3.0, CRFR2-BP ag -5.0 and CRFR2-BP antag 55.7*.
CCOc1ccc2c(c1)/C(=N/N1C(=O)c3ccccc3C1=O)C(=O)N2 was read as Tn6 DDE FP -0.3, Tn7 DDE FP -7.8, CRFR2-BP ag 0.4 and CRFR2-BP antag 105.1*.
`COc1cc(OC)cc(C(=O)NC(=S)NNC(=O)[C@H]2C[C@@H]2c2ccccc2)c1` gave Tn6 DDE FP 5.7, Tn7 DDE FP -0.1, CRFR2-BP ag 162.9* and CRFR2-BP antag -52.0.
`CCN1CCCCC(NC(=O)c2ccc(F)c(F)c2)C1=O` (stereo not given) gave Tn6 DDE FP 6.6 and Tn7 DDE FP -4.5.
For CN(CC(=O)Nc1ccccc1Cl)C(=O)COC(=O)c1ccc(=O)n(Cc2ccccc2)n1 the results were Tn6 DDE FP 3.0, Tn7 DDE FP 2.8, CRFR2-BP ag -0.7 and CRFR2-BP antag 7.3.
Screening C[C@H](O)[C@@H]1CN2CCc3c([nH]c4cccc(-c5ccccc5)c34)[C@@H]2C[C@@H]1N(C)C(=O)C1CCCCC1 returned Tn6 DDE FP -1.6 and Tn7 DDE FP -14.2.
CCCN1C(=O)/C(=C/c2c(NCCCOC(C)C)nc3c(C)cccn3c2=O)SC1=S was read as CRFR2-BP ag 190.9* and CRFR2-BP antag -232.6.
For Cc1ccc(C2C=C(c3ccccc3)Nc3ncnn32)cc1 (stereo not given) the results were Tn6 DDE FP 2.5, Tn7 DDE FP 0.8, CRFR2-BP ag 15.0 and CRFR2-BP antag 2.7.
C=C(C)COc1ccc(-c2[nH]ncc2Oc2ccccc2OC)c(O)c1 was read as Tn6 DDE FP 2.8, Tn7 DDE FP -1.6, CRFR2-BP ag -5.4 and CRFR2-BP antag 51.4*.
`CCN1/C(=C/c2ccc3ccccc3[n+]2CC)C=Cc2ccccc21` gave Tn6 DDE FP -1.4, Tn7 DDE FP -6.8, CRFR2-BP ag -0.9 and CRFR2-BP antag 8.9.
For Fc1ccc(C2c3cccn3CCN2C(=S)Nc2cccc(F)c2)cc1 (stereo not given) the results were Tn6 DDE FP 0.0, Tn7 DDE FP 5.5, CRFR2-BP ag 6.2 and CRFR2-BP antag 53.0*.
c1ccc(Cc2cnc(N3CCN(Cc4csc5ccccc45)CC3)nc2)cc1 was read as Tn6 DDE FP -1.8 and Tn7 DDE FP -4.5.
